The source of these data is ChEMBL document CHEMBL3272055, “2,3-Disubstituted 1,8-naphthyridines as potential diuretic agents. 2. 5,7-Dimethyl derivatives” (J Med Chem, 1977).

SMILES strings stand for the structures.

Series [1] relates to Rattus norvegicus. The experiment in a line: Diuretic activity in saline-loaded Wistar albino rat assessed as increase of saline-load excretion at 2 mg/kg, ip measured for 6 hrs relative to control. In kind it is functional, Urine. Particulars: route intraperitoneal. In a few lines: (§1)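 Saline-loaded rats given compound ip, screened at 15 mg/kg, with actives retested at 2 mg/kg. Diuresis was read as urine volume output over 6 h by a modified Lipschitz method and expressed as % of the saline load excreted, as an increase over controls. A response under 21.8% above control was counted insignificant. Activity was also expressed relative to triamterene.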

For series [2], the system named is Rattus norvegicus. The series can be described thus: Diuretic activity in saline-loaded Wistar albino rat assessed as increase of saline-load excretion at 15 mg/kg, ip measured for 6 hrs relative to control. In kind it is functional, Urine. As to conditions: route intraperitoneal. In outline:
as §1

Series [3] concerns Rattus norvegicus. The experiment in a line: Diuretic activity in saline-loaded Wistar albino rat assessed as increase of saline-load excretion at 15 mg/kg, ip measured for 6 hrs relative to triamterene. The class given is functional, Urine. As to conditions: route intraperitoneal. In a few lines:
as §1

The subject of series [4] is Rattus norvegicus. The experiment in a line: Natriuretic activity in nonloaded rat assessed as increase in Na+ secretion at 15 mg/kg after 6 hrs relative to control. In kind it is functional. In a few lines: (§2)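 Nonloaded rats dosed at 2 or 15 mg/kg. Urine was collected cumulatively over 6 h and urine volume, Na+ and K+ (mequiv) measured. Values are means of eight rats, reported as drug versus control, with the Na+/K+ ratio derived from these.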

The subject of series [5] is Rattus norvegicus. The experiment in a line: Toxicity in nonloaded rat assessed as kaluretic effect by measuring increase in K+ secretion at 15 mg/kg after 6 hrs relative to control. In kind it is organism-based. Set-up: dose 15 mg/kg. Particulars: in vivo. In a few lines: as §2
The subject of series [6] is Rattus norvegicus. The experiment in a line: Diuretic activity in nonloaded rat assessed as urine volume at 15 mg/kg after 6 hrs relative to control. In kind it is functional. In outline:
as §2

Series [7] has as its system Rattus norvegicus. The series can be described thus: Ratio of natriuretic activity in nonloaded rat assessed as increase in Na+ secretion at 15 mg/kg to kaliuretic activity in nonloaded rat assessed as increase in K+ secretion at 15 mg/kg. In outline:
as §2

Series [8] deals with Rattus norvegicus. The experiment in a line: Diuretic activity in saline-loaded Wistar albino rat assessed as increase of saline-load excretion at 2 mg/kg, ip measured for 6 hrs relative to triamterene. In kind it is functional, Urine. Particulars: route intraperitoneal. In outline:
as §1

The test system of series [9] is Rattus norvegicus. The experiment in a line: Natriuretic activity in nonloaded rat assessed as increase in Na+ secretion at 2 mg/kg after 6 hrs relative to control. The class given is functional. In outline: as §2
In series [10] the test system is Rattus norvegicus. The experiment in a line: Toxicity in nonloaded rat assessed as kaluretic effect by measuring increase in K+ secretion at 2 mg/kg after 6 hrs relative to control. The class given is organism-based. Set-up: dose 2 mg/kg. Particulars: in vivo. In a few lines:
as §2

Series [11] deals with Rattus norvegicus. The series can be described thus: Diuretic activity in nonloaded rat assessed as urine volume at 2 mg/kg after 6 hrs relative to control. The class given is functional. In outline:
as §2

The test system of series [12] is Rattus norvegicus. The series can be described thus: Ratio of natriuretic activity in nonloaded rat assessed as increase in Na+ secretion at 2 mg/kg to kaliuretic activity in nonloaded rat assessed as increase in K+ secretion at 2 mg/kg. In outline:
as §2

Consider `COC(=O)c1cc2c(C)cc(C)nc2nc1N`, for which the Activity in the series with Rattus norvegicus [1] was less than 21.8%; with Rattus norvegicus [2] it was 47.3%; with Rattus norvegicus [4], 0.221 milliequivalent; in the series with Rattus norvegicus [5], 0.21 milliequivalent; in the series with Rattus norvegicus [6], 1.6 mL. Also, in the series with Rattus norvegicus [3], the “fold change (FC)” value worked out at 0.82. The Ratio in the series with Rattus norvegicus [7] was 1.05.
With `CCCCNC(=O)c1cc2c(C)cc(C)nc2nc1N`, the Activity was 43.2% with Rattus norvegicus [1]; 152.7% in the series with Rattus norvegicus [2]; 0.427 milliequivalent in the series with Rattus norvegicus [4]; 0.25 milliequivalent in the series with Rattus norvegicus [5]; 0.471 milliequivalent in the series on Rattus norvegicus [9]; 0.217 milliequivalent in the series with Rattus norvegicus [10]. For the same compound, the Activity was 4.1 mL with Rattus norvegicus [6] and 3.7 mL with Rattus norvegicus [11]. For the same compound, the results for the “fold change (FC)” value in the series with Rattus norvegicus [8] and in the series on Rattus norvegicus [3] were 1.25 and 2.64, respectively. Also, the Ratio in the series on Rattus norvegicus [7] is 1.71; in the series on Rattus norvegicus [12], 2.17.
In the case of `CCCNC(=O)c1cc2c(C)cc(C)nc2nc1N`, the Activity is less than 21.8% with Rattus norvegicus [1]; 53.7% in the series with Rattus norvegicus [2]; 0.41 milliequivalent in the series on Rattus norvegicus [4]; 0.25 milliequivalent in the series with Rattus norvegicus [5]; 3.9 mL with Rattus norvegicus [6]. Further, the “fold change (FC)” value with Rattus norvegicus [3] stood at 0.93. For the same compound, the Ratio in the series with Rattus norvegicus [7] turned out to be 1.64.
For `CCNC(=O)c1cc2c(C)cc(C)nc2nc1N`, the Activity with Rattus norvegicus [1] is less than 21.8%; in the series on Rattus norvegicus [2], 47.7%; in the series on Rattus norvegicus [4], 0.495 milliequivalent; in the series on Rattus norvegicus [5], 0.301 milliequivalent; in the series on Rattus norvegicus [6] it was 3.7 mL. The “fold change (FC)” value in the series with Rattus norvegicus [3] was 0.83. The Ratio with Rattus norvegicus [7] was 1.64.
For `Cl.NC(=O)c1cc2cccnc2nc1N.O`, the Activity in the series on Rattus norvegicus [1] was determined as 62.9%; in the series on Rattus norvegicus [2], 67.5%; with Rattus norvegicus [4], 0.765 milliequivalent; with Rattus norvegicus [5], 0.161 milliequivalent; in the series with Rattus norvegicus [6], 5.3 mL. Moreover, the results for the “fold change (FC)” value in the series with Rattus norvegicus [8] and in the series on Rattus norvegicus [3] were 3 and 1.41, respectively. For the same compound, the Ratio with Rattus norvegicus [7] was 4.75.
As to `CCCCCNC(=O)c1cc2c(C)cc(C)nc2nc1N`, the Activity with Rattus norvegicus [1] is less than 21.8%; with Rattus norvegicus [2], 23.4%; with Rattus norvegicus [4], 0.39 milliequivalent; in the series with Rattus norvegicus [5], 0.263 milliequivalent; in the series on Rattus norvegicus [6] it was 2.9 mL. Further, in the series with Rattus norvegicus [3], the “fold change (FC)” value was 0.4. The Ratio in the series on Rattus norvegicus [7] is given as 1.48.
Turning to `Nc1nc(N)c2nc(-c3ccccc3)c(N)nc2n1` [TRIAMTERENE], the Activity in the series with Rattus norvegicus [1] is 34.5%; with Rattus norvegicus [2], 57.8%; in the series with Rattus norvegicus [4] it was 0.804 milliequivalent; with Rattus norvegicus [5], 0.136 milliequivalent; in the series with Rattus norvegicus [6] it was 4.9 mL. Further, the Ratio in the series with Rattus norvegicus [7] worked out at 5.84.
